Measurements: ChEMBL document CHEMBL2331476, “A novel semisynthetic flavonoid 7-O-galloyltaxifolin upregulates heme oxygenase-1 in RAW264.7 cells via MAPK/Nrf2 pathway” (J Med Chem, 2013)
Active and inactive are the calls of the source. The calls are words filed in the database; no cut-off is given here.

What was measured:
[1] = target: MAP kinase p38 (Homo sapiens) (UniProt O15264+Q15759+Q16539+P53778); assay: Activation of p38MAPK in mouse RAW264.7 cells assessed as phosphorylation at Thr180/Tyr182 at 5 uM after 30 mins by Western blotting analysis; type: cell-based
In short: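 Serum-starved RAW264.7 cells were treated 30 min with 5 μM anisomycin in serum-free medium. Whole-cell lysate was made in Tris/NaCl/SDS/NP-40/Triton buffer with phosphatase and protease inhibitors, pH 7.4, and 35 μg/lane run on 10% SDS-PAGE. Blots were probed for p38 dually phosphorylated at Thr180/Tyr182 versus total p38, with chemiluminescent detection.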

[2] = target: T1, Nuclear factor erythroid 2-related factor 2 (Mus musculus) (UniProt Q60795); assay: Activation of Nrf2 in mouse RAW264.7 cells assessed as upregulation of Hmox1 gene expression at 50 uM after 6 hrs by real-time PCR analysis relative to GAPDH mRNA expression; type: cell-based
T1 sequence (whole entry): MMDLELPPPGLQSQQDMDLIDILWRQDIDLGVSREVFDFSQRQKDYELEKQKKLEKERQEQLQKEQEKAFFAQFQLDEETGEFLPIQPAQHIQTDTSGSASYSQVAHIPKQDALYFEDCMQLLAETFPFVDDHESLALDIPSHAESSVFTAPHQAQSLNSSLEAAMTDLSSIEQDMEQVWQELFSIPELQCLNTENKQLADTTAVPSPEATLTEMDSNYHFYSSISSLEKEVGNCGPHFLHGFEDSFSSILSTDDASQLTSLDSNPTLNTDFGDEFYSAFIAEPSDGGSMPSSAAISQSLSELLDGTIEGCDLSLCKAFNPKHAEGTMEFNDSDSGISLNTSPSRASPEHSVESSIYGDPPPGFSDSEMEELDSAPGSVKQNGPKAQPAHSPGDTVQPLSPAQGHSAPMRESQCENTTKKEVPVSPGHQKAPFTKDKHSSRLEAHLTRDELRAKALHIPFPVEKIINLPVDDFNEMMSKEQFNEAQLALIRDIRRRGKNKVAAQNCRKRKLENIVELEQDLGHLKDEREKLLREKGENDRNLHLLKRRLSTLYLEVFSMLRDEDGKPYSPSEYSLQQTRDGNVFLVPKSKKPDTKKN
In short: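 Serum-starved RAW264.7 cells were exposed for 6 h in serum-free medium against a 0.1% DMSO control. Total RNA (2 μg) was reverse-transcribed, then TaqMan qPCR run for Hmox1 and Gapdh over 40 cycles. Crossing points were taken by second-derivative maximum, and fold change calculated by the 2^−ΔΔCT method normalized to Gapdh. Mean ± SD of three experiments.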

[3] = system: RAW264.7; assay: Cytotoxicity against mouse RAW264.7 cells assessed as decreased cell viability at 50 uM after 6 hrs by MTT assay; type: cell-based; settings: raw264.7, 6 h
In short: (§1)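 Serum-starved RAW264.7 cells exposed 6 h at 10 or 50 μM; 0.1% DMSO control (100% viability), 1.5% Triton X-100 positive control. Cells washed and incubated 2 h at 37 °C with 0.5 mg/mL MTT in serum-free medium. Formazan dissolved in DMSO, A540 read, viability relative to DMSO-treated cells.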

[4] = target: T1, Nuclear factor erythroid 2-related factor 2 (Mus musculus); assay: Activation of Nrf2 in mouse RAW264.7 cells assessed as upregulation of HO1 protein expression at 50 uM after 6 hrs by Western blotting analysis; type: cell-based
In short: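 HO-1 protein in whole-cell lysates (20 μg/lane) of serum-starved RAW264.7 cells after 6 h at 10-50 μM or 50 μM for 1-6 h in serum-free medium, 0.1% DMSO control. Chemiluminescent Western blot; HO-1 densitometry normalized to actin, mean of three experiments.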

[5] = target: T1, Nuclear factor erythroid 2-related factor 2 (Mus musculus); assay: Activation of Nrf2 in mouse RAW264.7 cells assessed as cytosolic accumulation at 50 uM after 3 hrs by Western blotting analysis; type: cell-based
In short: (§2)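 RAW264.7 cells (passage 5−25) seeded at 1 × 10⁵ cells/cm², switched to serum-free medium after 8 h, left overnight, then treated 3 h in serum-free medium; 0.1% DMSO vehicle control. Cells were swollen in hypotonic HEPES/NP-40 buffer for the cytosolic fraction and nuclei extracted in high-salt buffer. Blots loaded 30 μg/lane, Nrf2 densitometry normalized to actin, mean of three experiments.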

[6] = system: RAW264.7; assay: Cytotoxicity against mouse RAW264.7 cells assessed as decreased cell viability at 10 uM after 6 hrs by MTT assay; type: cell-based; settings: raw264.7, 6 h; in short: as §1
[7] = target: T1, Nuclear factor erythroid 2-related factor 2 (Mus musculus); assay: Activation of Nrf2 in mouse RAW264.7 cells assessed as nuclear accumulation at 50 uM after 3 hrs by Western blotting analysis; type: cell-based; in short: as §2
[8] = system: RAW264.7; assay: Stability in mouse RAW264.7 cells assessed as gallic acid level at 50 uM after 6 hrs by HPLC/MS analysis; type: ADME, cell-based; settings: raw264.7, 6 h
[9] = system: RAW264.7; assay: Drug uptake in mouse RAW264.7 cells at 50 uM after 10 mins; type: ADME, cell-based; settings: raw264.7, 10 min
In short: (§3)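 Cells given 50 μM for up to 6 h, then scraped, washed twice in PBS and sonicated in methanol with 5% acetic acid. Supernatant analysed by UPLC on a phenyl column (water/1% acetic acid/methanol to methanol gradient, 35 °C) with negative ESI-QqTOF MS. Contents expressed as nmol per 10⁶ cells.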

[10] = system: RAW264.7; assay: Drug uptake in mouse RAW264.7 cells measured per 10^6 cells at 50 uM after 3 hrs; type: ADME, cell-based; settings: raw264.7, 3 h; in short: as §3
[11] = system: RAW264.7; assay: Drug uptake in mouse RAW264.7 cells measured per 10^6 cells at 50 uM after 6 hrs; type: ADME, cell-based; settings: raw264.7, 6 h; in short: as §3
[12] = target: T1, Nuclear factor erythroid 2-related factor 2 (Mus musculus); assay: Activation of Nrf2 in mouse RAW264.7 cells assessed as upregulation of Hmox1 gene expression at 10 to 50 uM after 6 hrs by real-time PCR analysis relative to GAPDH mRNA expression; type: cell-based
In short: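 RAW264.7 cells treated 6 h in serum-free medium, 0.1% DMSO control. Total RNA (2 μg) reverse transcribed; TaqMan qPCR for Hmox1 and Gapdh, 40 cycles. Relative expression by 2^−ΔΔCT, normalized to Gapdh; mean ± SD of three experiments.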

Structure (SMILES) | Activity [3] | fold change (FC) [4] | Activity [6] | Activity [12] | also measured
COc1ccc(C[C@H]2NC[C@H](O)[C@H]2OC(C)=O)cc1 | – | – | – | – | Activity [1]: Active
O=c1c(O)c(-c2ccc(O)c(O)c2)oc2cc(O)cc(O)c12 [QUERCETIN] | Non-toxic | 1.9 | Non-toxic | – | fold change (FC) [2]: 4.3; Activity [5]: Active; Activity [7]: Active
O=C(Oc1c(-c2ccc(O)c(O)c2)oc2cc(O)cc(O)c2c1=O)c1cc(O)c(O)c(O)c1 | 79% | 0.9 | – | inactive | Stability [8]: Stable; Drug uptake [9]: 85%; Drug uptake [10]: 1.75 nmol; Drug uptake [11]: 1.8 nmol
O=c1c(O[C@@H]2O[C@H](CO)[C@@H](O)[C@H](O)[C@H]2O)c(-c2ccc(O)c(O)c2)oc2cc(O)cc(O)c12 [ISOQUERCETIN] | Non-toxic | 1 | Non-toxic | inactive | –
O=C(O)c1cc(O)c(O)c(O)c1 [GALLIC ACID] | 76% | 1.5 | – | – | fold change (FC) [2]: 1.5
O=C(Oc1cc(O)c2c(=O)c(O)c(-c3ccc(O)c(O)c3)oc2c1)c1cc(O)c(O)c(O)c1 | – | – | – | – | Drug uptake [10]: 8.08 nmol
O=C1c2c(O)cc(O)cc2O[C@H](c2ccc(O)c(O)c2)[C@H]1O [(+)-TAXIFOLIN] | Non-toxic | 1 | Non-toxic | inactive | –
